According to ChEMBL document CHEMBL1157626, “A concise synthesis of 1,4-dihydro-[1,4]diazepine-5,7-dione, a novel 7-TM receptor ligand core structure with melanocortin receptor agonist activity” (Bioorg Med Chem, 2010):
Calls of active or inactive are those of the source. The rule behind the calls is not given here.

What was measured:
[1] = target: T1, Melanocyte-stimulating hormone receptor (Homo sapiens, UniProt Q01726); test: Agonist activity at human MC1R expressed in CHO cells after 4 hrs by luciferase reporter gene assay relative to alpha-melanocyte stimulating hormone; type: functional, cell-based; parameters: concentration or dose not given beside the values
How it was run: (§1)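 CHO-6xCRE-luc+ cells expressing the human receptor, plated at 4000 cells/well in DMEM/F12 with 10% FBS 48 h before assay. Switched to serum-free medium 16 h before compound addition, then incubated 4 h at 37 °C. Luciferase read after 10 min dark adaptation. Activity expressed as % of fold stimulation by 1 × 10^-7 M NDP-aMSH (duplicate control wells).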
Target sequence in this assay (Q01726 whole entry, looked up): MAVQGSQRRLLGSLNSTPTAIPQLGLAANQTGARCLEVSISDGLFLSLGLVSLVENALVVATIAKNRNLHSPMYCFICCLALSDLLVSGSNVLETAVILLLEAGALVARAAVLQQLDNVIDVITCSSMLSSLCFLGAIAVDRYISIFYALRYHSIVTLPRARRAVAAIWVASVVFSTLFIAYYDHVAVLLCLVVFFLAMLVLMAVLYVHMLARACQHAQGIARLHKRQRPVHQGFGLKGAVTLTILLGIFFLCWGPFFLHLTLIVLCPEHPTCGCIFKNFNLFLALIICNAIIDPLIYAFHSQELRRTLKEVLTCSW

Rattus norvegicus [2] = test: Anorexigenic activity in lean Sprague-Dawley rat assessed as suppression of peptide YY-induced food intake during day light cycle period at 5 mg/kg, po administered 30 mins before peptide YY challenge; type: functional, organism-based; parameters: dose 5 mg/kg
How it was run: (§2)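 Sated lean Sprague-Dawley rats with third-ventricle cannulae dosed by oral gavage at 10:30 AM. Vehicle was 50% PEG500/25% EtOH/25% water. 0.23 nmol PYY given ICV in sterile saline at 11:00 AM. Intake logged every half hour through the light period and the dark cycle (6 PM–6 AM). N = 5/group.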

Rattus norvegicus [3] = test: Anorexigenic activity in lean Sprague-Dawley rat assessed as suppression of peptide YY-induced food intake during day light cycle period at 25 mg/kg, po administered 30 mins before peptide YY challenge; type: functional, organism-based; parameters: dose 25 mg/kg; how it was run: as §2
[4] = Half life in Sprague-Dawley rat at 10 mg/kg, po; type: ADME, organism-based; parameters: dose 10 mg/kg, route oral; conditions: in vivo
How it was run: (§3)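 Single oral dose to Sprague Dawley rats, given as a suspension in 50% PEG/25% EtOH/25% H2O. Plasma samples collected over time to build the pharmacokinetic profile.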

[5] = Oral bioavailability in Sprague-Dawley rat at 10 mg/kg; type: ADME, organism-based; conditions: in vivo; how it was run: as §3
Melanocortin receptor 4 [6] = target: T2, Melanocortin receptor 4 (Homo sapiens, UniProt P32245); test: Agonist activity at human MC4R expressed in CHO cells after 4 hrs by luciferase reporter gene assay relative to alpha-melanocyte stimulating hormone; type: functional, cell-based; how it was run: as §1
Melanocortin receptor 4 [7] = target: T2, Melanocortin receptor 4; test: Agonist activity at human MC4R expressed in CHO cells after 4 hrs by luciferase reporter gene assay; type: functional, cell-based; conditions: read-out: pEC50 (converted); how it was run: as §1
Rattus norvegicus [8] = test: Anorexigenic activity in lean Sprague-Dawley rat assessed as suppression of peptide YY-induced nocturnal food intake during dark cycle period at 25 mg/kg, po administered 30 mins before peptide YY challenge; type: functional, organism-based; parameters: dose 25 mg/kg; how it was run: as §2
[9] = Cmax in Sprague-Dawley rat at 10 mg/kg, po; type: ADME, organism-based; parameters: dose 10 mg/kg, route oral; conditions: in vivo; how it was run: as §3
[10] = AUC (0 to infinity) in Sprague-Dawley rat at 10 mg/kg, po; type: ADME, organism-based; parameters: dose 10 mg/kg, route oral, time infinity; conditions: plasma; how it was run: as §3
[11] = target: T1, Melanocyte-stimulating hormone receptor; test: Agonist activity at human MC1R expressed in CHO cells after 4 hrs by luciferase reporter gene assay; type: functional, cell-based; conditions: read-out: pEC50 (converted); how it was run: as §1
Target sequence in this assay (Q01726 whole entry): as the sequence (Q01726 whole entry, looked up) above

[12] = Tmax in Sprague-Dawley rat at 10 mg/kg, po; type: ADME, organism-based; parameters: dose 10 mg/kg, route oral; conditions: in vivo; how it was run: as §3
Rattus norvegicus [13] = test: Anorexigenic activity in lean Sprague-Dawley rat assessed as suppression of nocturnal food intake during dark cycle period at 25 mg/kg, po administered prior to onset of nocturnal cycle; type: functional
Homo sapiens = species: Homo sapiens; test: Selectivity for human MC1R over human MC4R
Rattus norvegicus [14] = test: Anorexigenic activity in lean Sprague-Dawley rat assessed as suppression of peptide YY-induced food intake at 100 pmol, icv administered 15 mins before peptide YY challenge measured for 3 hrs; type: functional, organism-based
How it was run: (§4)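 Lean Sprague-Dawley rats (~400 g) with third-ventricle cannulae. Saline or 1 nmol SHU9119 given ICV 30 min before vehicle (2% DMSO/saline) or test compound ICV. 0.23 nmol PYY given ICV 15 min later. Powdered chow intake logged every half hour for 3 h. N = 7–8 per group.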

Rattus norvegicus [15] = test: Anorexigenic activity in lean Sprague-Dawley rat assessed as suppression of peptide YY-induced food intake at 100 pmol, icv administered 15 mins before peptide YY challenge measured for 3 hrs in presence of MC4R antagonist SHU9119; type: functional, organism-based; how it was run: as §4

T2 sequence (P32245 whole entry): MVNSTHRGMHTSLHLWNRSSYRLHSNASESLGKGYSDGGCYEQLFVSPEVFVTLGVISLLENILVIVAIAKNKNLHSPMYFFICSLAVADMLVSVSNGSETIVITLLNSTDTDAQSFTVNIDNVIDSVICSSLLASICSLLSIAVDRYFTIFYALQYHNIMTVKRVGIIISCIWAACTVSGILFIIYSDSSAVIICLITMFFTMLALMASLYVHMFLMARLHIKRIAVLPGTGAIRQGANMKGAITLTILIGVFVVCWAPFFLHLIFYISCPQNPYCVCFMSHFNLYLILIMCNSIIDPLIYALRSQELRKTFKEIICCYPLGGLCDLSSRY

| Compound | Activity [1] | inhibition (Rattus norvegicus [2]) | inhibition (Rattus norvegicus [3]) | half-life [4] | bioavailability [5] | Activity (Melanocortin receptor 4 [6]) | EC50 (Melanocortin receptor 4 [7]) | inhibition (Rattus norvegicus [8]) | Cmax [9] | AUC(0-inf) [10] | EC50 [11] | Tmax [12] | inhibition in vivo at 25 mg/kg (Rattus norvegicus [13]) | Selectivity ratio (Homo sapiens) | inhibition (Rattus norvegicus [14]) | inhibition (Rattus norvegicus [15]) |
| --- | --- | --- | --- | --- | --- | --- | --- | --- | --- | --- | --- | --- | --- | --- | --- | --- |
| COc1ccc(N(C(=O)CN2C=CN(c3ccccc3)C(=O)[C@H](Cc3n[nH]c4ccccc34)C2=O)C(C)C)cc1 | 82% | Active | Active | 1.5 h | 6.2% | 53 | 0.339 µM | Active | 123 ng/mL | 260 ng·h/mL | 0.0158 µM | 0.67 h | 20% |  |  |  |
| O=C1C(Cc2n[nH]c3cc(F)ccc23)C(=O)N(c2ccccc2)C=CN1CC(=O)N1CCCCc2ccccc21 (racemic) | 61% |  |  |  |  | 16 | 0.437 µM |  |  |  |  |  |  | > 100 |  |  |
| COc1ccc(N(C(=O)CN2C=CN(c3ccccc3)C(=O)C(Cc3n[nH]c4ccccc34)C2=O)C(C)C)cc1 (racemic) | 68% |  |  |  |  | 45 | 0.708 µM |  |  |  |  |  |  |  | Active | inactive |
